Reference: ChEMBL document CHEMBL1671716, “Antimicrobial susceptibility patterns for recent clinical isolates of anaerobic bacteria in South Korea” (2010)
In brackets after ≈: the same amount, converted by molar mass.

test system: Bacteroides fragilis; test: Antimicrobial activity against Bacteroides fragilis after 48 hrs by agar dilution method; type: functional; conditions: not given
Summary of the method: (§1)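 MICs on clinical anaerobe isolates by the CLSI agar dilution method. Inoculum of 10^5 CFU applied with a Steers replicator. Plates incubated 48 h at 37°C in an anaerobic chamber.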

SMILES | MIC50 | MIC90
CCC[C@@H]1C[C@@H](C(=O)N[C@@H]([C@H]2O[C@H](SC)[C@H](O)[C@@H](O)[C@H]2O)[C@H](C)Cl)N(C)C1 [CLINDAMYCIN] | 0.5 mg/L (≈ 1.18 µM) | > 128 mg/L

test system: Bacteroides thetaiotaomicron; test: Antimicrobial activity against Bacteroides thetaiotaomicron after 48 hrs by agar dilution method; type: functional; conditions: not given; summary of the method: as §1

SMILES | MIC50 | MIC90
CCC[C@@H]1C[C@@H](C(=O)N[C@@H]([C@H]2O[C@H](SC)[C@H](O)[C@@H](O)[C@H]2O)[C@H](C)Cl)N(C)C1 [CLINDAMYCIN] | > 128 mg/L | > 128 mg/L

test system: Bacteroides fragilis; test: Antimicrobial activity against Bacteroides fragilis assessed as percent susceptible isolates after 48 hrs by agar dilution method; type: functional; conditions: not given

SMILES | Activity
CCC[C@@H]1C[C@@H](C(=O)N[C@@H]([C@H]2O[C@H](SC)[C@H](O)[C@@H](O)[C@H]2O)[C@H](C)Cl)N(C)C1 [CLINDAMYCIN] | 67%

test system: Bacteroides thetaiotaomicron; test: Antimicrobial activity against Bacteroides thetaiotaomicron assessed as percent resistant isolates after 48 hrs by agar dilution method; type: functional; conditions: not given
Summary of the method: (§2)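 CLSI agar dilution on recent Korean clinical anaerobe isolates. Inoculum 10^5 CFU per spot by replicator. Plates incubated in an anaerobic chamber at 37°C for 48 h. For piperacillin plus tazobactam, tazobactam was held constant at 4 μg/ml. Resistance and susceptibility rates derived from MICs.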

SMILES | Activity
CCC[C@@H]1C[C@@H](C(=O)N[C@@H]([C@H]2O[C@H](SC)[C@H](O)[C@@H](O)[C@H]2O)[C@H](C)Cl)N(C)C1 [CLINDAMYCIN] | 68%

test system: Bacteroides caccae; test: Antimicrobial activity against Bacteroides caccae assessed as percent resistant isolates after 48 hrs by agar dilution method; type: functional; conditions: not given; summary of the method: as §2

SMILES | Activity
CCC[C@@H]1C[C@@H](C(=O)N[C@@H]([C@H]2O[C@H](SC)[C@H](O)[C@@H](O)[C@H]2O)[C@H](C)Cl)N(C)C1 [CLINDAMYCIN] | 68%

test system: Parabacteroides distasonis; test: Antimicrobial activity against Bacteroides distasonis assessed as percent susceptible isolates after 48 hrs by agar dilution method; type: functional; conditions: not given

SMILES | Activity
CCC[C@@H]1C[C@@H](C(=O)N[C@@H]([C@H]2O[C@H](SC)[C@H](O)[C@@H](O)[C@H]2O)[C@H](C)Cl)N(C)C1 [CLINDAMYCIN] | 16%

test system: Parabacteroides distasonis; test: Antimicrobial activity against Bacteroides distasonis assessed as percent resistant isolates after 48 hrs by agar dilution method; type: functional; conditions: not given; summary of the method: as §2

SMILES | Activity
CCC[C@@H]1C[C@@H](C(=O)N[C@@H]([C@H]2O[C@H](SC)[C@H](O)[C@@H](O)[C@H]2O)[C@H](C)Cl)N(C)C1 [CLINDAMYCIN] | 68%

test system: Phocaeicola vulgatus; test: Antimicrobial activity against Bacteroides vulgatus assessed as percent resistant isolates after 48 hrs by agar dilution method; type: functional; conditions: not given; summary of the method: as §2

SMILES | Activity
CCC[C@@H]1C[C@@H](C(=O)N[C@@H]([C@H]2O[C@H](SC)[C@H](O)[C@@H](O)[C@H]2O)[C@H](C)Cl)N(C)C1 [CLINDAMYCIN] | 68%

test system: Bacteroides ovatus; test: Antimicrobial activity against Bacteroides ovatus assessed as percent susceptible isolates after 48 hrs by agar dilution method; type: functional; conditions: not given

SMILES | Activity
CCC[C@@H]1C[C@@H](C(=O)N[C@@H]([C@H]2O[C@H](SC)[C@H](O)[C@@H](O)[C@H]2O)[C@H](C)Cl)N(C)C1 [CLINDAMYCIN] | 16%

test system: Bacteroides ovatus; test: Antimicrobial activity against Bacteroides ovatus assessed as percent resistant isolates after 48 hrs by agar dilution method; type: functional; conditions: not given; summary of the method: as §2

SMILES | Activity
CCC[C@@H]1C[C@@H](C(=O)N[C@@H]([C@H]2O[C@H](SC)[C@H](O)[C@@H](O)[C@H]2O)[C@H](C)Cl)N(C)C1 [CLINDAMYCIN] | 68%

test system: Prevotella buccae; test: Antimicrobial activity against Prevotella buccae after 48 hrs by agar dilution method; type: functional; conditions: Segatella buccae
Summary of the method: (§3)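 CLSI agar dilution (M11-A7); inoculum 10^5 CFU applied by replicator; plates incubated anaerobically 48 h at 37°C. For piperacillin-tazobactam, tazobactam held constant at 4 μg/ml.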

SMILES | MIC50 | MIC90
CCC[C@@H]1C[C@@H](C(=O)N[C@@H]([C@H]2O[C@H](SC)[C@H](O)[C@@H](O)[C@H]2O)[C@H](C)Cl)N(C)C1 [CLINDAMYCIN] | ≤ 0.06 mg/L | 128 mg/L (≈ 301 µM)

test system: Hoylesella oralis; test: Antimicrobial activity against Prevotella oralis after 48 hrs by agar dilution method; type: functional; conditions: not given; summary of the method: as §3

SMILES | MIC50 | MIC90
CCC[C@@H]1C[C@@H](C(=O)N[C@@H]([C@H]2O[C@H](SC)[C@H](O)[C@@H](O)[C@H]2O)[C@H](C)Cl)N(C)C1 [CLINDAMYCIN] | ≤ 0.06 mg/L | 128 mg/L (≈ 301 µM)

test system: Prevotella intermedia; test: Antimicrobial activity against Prevotella intermedia assessed as percent resistant isolates after 48 hrs by agar dilution method; type: functional; conditions: not given; summary of the method: as §2

SMILES | Activity
CCC[C@@H]1C[C@@H](C(=O)N[C@@H]([C@H]2O[C@H](SC)[C@H](O)[C@@H](O)[C@H]2O)[C@H](C)Cl)N(C)C1 [CLINDAMYCIN] | 0%

test system: Hoylesella oralis; test: Antimicrobial activity against Prevotella oralis assessed as percent susceptible isolates after 48 hrs by agar dilution method; type: functional; conditions: not given
Summary of the method: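 CLSI agar dilution MIC testing of clinical isolates. 10^5 CFU spotted by replicator, plates incubated 48 h at 37°C in an anaerobic chamber. Susceptibility rates derived from the MICs.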

SMILES | Activity
CCC[C@@H]1C[C@@H](C(=O)N[C@@H]([C@H]2O[C@H](SC)[C@H](O)[C@@H](O)[C@H]2O)[C@H](C)Cl)N(C)C1 [CLINDAMYCIN] | 50%

test system: Porphyromonas asaccharolytica; test: Antimicrobial activity against Porphyromonas asaccharolytica after 48 hrs by agar dilution method; type: functional; conditions: not given; summary of the method: as §3

SMILES | MIC
CCC[C@@H]1C[C@@H](C(=O)N[C@@H]([C@H]2O[C@H](SC)[C@H](O)[C@@H](O)[C@H]2O)[C@H](C)Cl)N(C)C1 [CLINDAMYCIN] | 0.06 mg/L (≈ 0.141 µM)

test system: Fusobacterium varium; test: Antimicrobial activity against Fusobacterium varium after 48 hrs by agar dilution method; type: functional; conditions: not given; summary of the method: as §3

SMILES | MIC
CCC[C@@H]1C[C@@H](C(=O)N[C@@H]([C@H]2O[C@H](SC)[C@H](O)[C@@H](O)[C@H]2O)[C@H](C)Cl)N(C)C1 [CLINDAMYCIN] | 0.06 mg/L (≈ 0.141 µM)

test system: Fusobacterium necrogenes; test: Antimicrobial activity against Fusobacterium necrogenes after 48 hrs by agar dilution method; type: functional; conditions: not given; summary of the method: as §3

SMILES | MIC
CCC[C@@H]1C[C@@H](C(=O)N[C@@H]([C@H]2O[C@H](SC)[C@H](O)[C@@H](O)[C@H]2O)[C@H](C)Cl)N(C)C1 [CLINDAMYCIN] | 0.06 mg/L (≈ 0.141 µM)

test system: Peptostreptococcus anaerobius; test: Antimicrobial activity against Peptostreptococcus anaerobius after 48 hrs by agar dilution method; type: functional; conditions: not given; summary of the method: as §3

SMILES | MIC50 | MIC90
CCC[C@@H]1C[C@@H](C(=O)N[C@@H]([C@H]2O[C@H](SC)[C@H](O)[C@@H](O)[C@H]2O)[C@H](C)Cl)N(C)C1 [CLINDAMYCIN] | 0.125 mg/L (≈ 0.294 µM) | 64 mg/L (≈ 151 µM)

test system: Parvimonas micra; test: Antimicrobial activity against Peptostreptococcus micros after 48 hrs by agar dilution method; type: functional; conditions: not given; summary of the method: as §3

SMILES | MIC50 | MIC90
CCC[C@@H]1C[C@@H](C(=O)N[C@@H]([C@H]2O[C@H](SC)[C@H](O)[C@@H](O)[C@H]2O)[C@H](C)Cl)N(C)C1 [CLINDAMYCIN] | 0.125 mg/L (≈ 0.294 µM) | 64 mg/L (≈ 151 µM)

test system: Peptostreptococcus anaerobius; test: Antimicrobial activity against Peptostreptococcus anaerobius assessed as percent susceptible isolates after 48 hrs by agar dilution method; type: functional; conditions: not given; summary of the method: as §2

SMILES | Activity
CCC[C@@H]1C[C@@H](C(=O)N[C@@H]([C@H]2O[C@H](SC)[C@H](O)[C@@H](O)[C@H]2O)[C@H](C)Cl)N(C)C1 [CLINDAMYCIN] | 77%

test system: Anaerococcus prevotii; test: Antimicrobial activity against Anaerococcus prevotii after 48 hrs by agar dilution method; type: functional; conditions: not given; summary of the method: as §1

SMILES | MIC50 | MIC90
CCC[C@@H]1C[C@@H](C(=O)N[C@@H]([C@H]2O[C@H](SC)[C@H](O)[C@@H](O)[C@H]2O)[C@H](C)Cl)N(C)C1 [CLINDAMYCIN] | 2 mg/L (≈ 4.71 µM) | 128 mg/L (≈ 301 µM)

test system: Anaerococcus prevotii; test: Antimicrobial activity against Anaerococcus prevotii assessed as percent susceptible isolates after 48 hrs by agar dilution method; type: functional; conditions: not given

SMILES | Activity
CCC[C@@H]1C[C@@H](C(=O)N[C@@H]([C@H]2O[C@H](SC)[C@H](O)[C@@H](O)[C@H]2O)[C@H](C)Cl)N(C)C1 [CLINDAMYCIN] | 60%

test system: Anaerococcus prevotii; test: Antimicrobial activity against Anaerococcus prevotii assessed as percent resistant isolates after 48 hrs by agar dilution method; type: functional; conditions: not given; summary of the method: as §2

SMILES | Activity
CCC[C@@H]1C[C@@H](C(=O)N[C@@H]([C@H]2O[C@H](SC)[C@H](O)[C@@H](O)[C@H]2O)[C@H](C)Cl)N(C)C1 [CLINDAMYCIN] | 40%
